From ChEMBL document CHEMBL1926575, “Synthesis, biological evaluation and molecular modeling of 1,2,3-triazole analogs of combretastatin A-1” (Bioorg Med Chem, 2012)

Legend:
MCF7 = test: Cytotoxicity against human MCF7 cells by alamar blue assay; type: functional, cell-based
NCI-H460 = test: Cytotoxicity against human NCI-H460 cells by alamar blue assay; type: functional, cell-based
HT-29 = test: Cytotoxicity against human HT-29 cells by alamar blue assay; type: functional, cell-based
CCRF-CEM = test: Cytotoxicity against human CEM cells by alamar blue assay; type: functional, cell-based
[1] = Cytotoxicity against human fibroblast cells by alamar blue assay; type: cell-based
[2] = Inhibition of angiogenesis in endothelial cells assessed as inhibition of tube formation after 18 hrs by inverted microscopic analysis; type: functional, cell-based; details: Endothelial cell
Tubulin = Tubulin (Sus scrofa, UniProt P02554+P02550); test: Inhibition of porcine brain tubulin polymerization after 60 mins
Outline: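 Porcine brain tubulin (50 ul of 11 mg/ml stock) in Mes buffer (0.1 M Mes, 1 mM EGTA, 0.5 mM MgCl2, pH 6.6) with GTP (20 ul of 5 mM stock), plate prechilled 4 °C, drug added in DMSO; A350 recorded at ambient temperature for 60 min against drug blanks. IC50 read graphically as percent of control assembly.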

[3] = Ratio of CA-1 IC50 to compound IC50 for inhibition of angiogenesis in endothelial cells; type: functional, Endothelial cell

SMILES	IC50 (MCF7) [µM]	IC50 (NCI-H460) [µM]	IC50 (HT-29) [µM]	IC50 (CCRF-CEM) [µM]	IC50 [1] [µM]	IC50 [2] [µM]	IC50 (Tubulin) [µM]	Ratio IC50 [3]
COc1ccc(-c2cnnn2-c2cc(OC)c(OC)c(OC)c2)c(N)c1N	38.8	17.3	17.2	> 100	> 100	0.3	5.2	10
COc1cc(-n2nncc2-c2ccc3c(c2O)OC(C)(C)O3)cc(OC)c1OC	46.3	16.8	> 100	> 100	> 100	> 10	> 20	–
COc1ccc(/C=C\c2cc(OC)c(OC)c(OC)c2)c(O)c1O [COMBRETASTATIN A-1]	75.9	1.8	0.9	> 100	> 100	3.2	3.5	–
COc1cc(-n2nncc2-c2ccc(OC)c([N+](=O)[O-])c2[N+](=O)[O-])cc(OC)c1OC	6.1	0.7	12	26	31.5	4.4	> 20	–
COc1ccc(/C=C\c2cc(OC)c(OC)c(OC)c2)cc1O [COMBRETASTATIN A4]	48.9	4.4	0.4	> 100	> 100	0.01	–	–
COc1cc(-n2cc(-c3ccc(OC)c([N+](=O)[O-])c3[N+](=O)[O-])nn2)cc(OC)c1OC	> 100	18.2	> 100	> 100	> 100	> 10	–	–
COc1ccc(-n2nncc2-c2cc(OC)c(OC)c(OC)c2)c(O)c1O	> 100	26.6	64.3	> 100	> 100	> 10	> 20	–
COc1ccc(-c2cnnn2-c2cc(OC)c(OC)c(OC)c2)c(F)c1F	26.7	4.9	1.9	> 100	> 100	0.3	15.6	10
COc1cc(-n2nncc2-c2ccc3c(c2O)OCO3)cc(OC)c1OC	> 100	7.4	8.8	> 100	> 100	3.4	17.1	–
COc1ccc(-c2cn(-c3cc(OC)c(OC)c(OC)c3)nn2)c(N)c1N	> 100	29.8	> 100	> 100	> 100	> 10	–	–
COc1ccc(-c2cnnn2-c2cc(OC)c(OC)c(OC)c2)c(O)c1O	–	–	–	–	–	–	10.1	–
